We go through 16 compounds from ChEMBL document CHEMBL1828598, “Discovery of gemfibrozil analogues that activate PPARα and enhance the expression of gene CPT1A involved in fatty acids catabolism” (Eur J Med Chem, 2011).

By EC50 is commonly meant the concentration needed to bring the measured effect to its halfway point.

Calls of active or inactive are those of the source. The calls are words filed in the database; no cut-off is given here.

For assay [1], the target named is T1, Peroxisome proliferator-activated receptor alpha (Homo sapiens, UniProt Q07869).
T1 sequence (Q07869 whole entry): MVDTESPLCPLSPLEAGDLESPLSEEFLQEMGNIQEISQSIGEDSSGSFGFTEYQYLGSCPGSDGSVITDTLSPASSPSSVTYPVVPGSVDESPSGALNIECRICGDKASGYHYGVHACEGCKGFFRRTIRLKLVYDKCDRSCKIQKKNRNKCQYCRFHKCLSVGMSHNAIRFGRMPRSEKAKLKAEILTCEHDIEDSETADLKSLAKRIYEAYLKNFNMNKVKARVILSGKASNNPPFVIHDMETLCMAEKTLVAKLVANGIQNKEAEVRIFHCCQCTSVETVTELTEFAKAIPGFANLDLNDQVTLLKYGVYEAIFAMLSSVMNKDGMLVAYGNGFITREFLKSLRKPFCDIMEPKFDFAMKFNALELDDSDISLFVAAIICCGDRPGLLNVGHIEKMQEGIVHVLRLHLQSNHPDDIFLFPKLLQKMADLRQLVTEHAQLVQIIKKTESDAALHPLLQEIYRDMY
Put plainly: Agonist activity at Gal4-fused PPARalpha expressed in HEK293 cells after 18 hrs by dual luciferase reporter gene assay. Format: functional, cell-based. Summed up: (§1)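 HEK293 cells were grown in DMEM with 10% FCS, penicillin/streptomycin, sodium pyruvate and nonessential amino acids at 37 °C, 5% CO2. The next day they were transfected in serum-free medium by calcium phosphate with GAL4-PPARα LBD (30 ng), firefly luciferase reporter (50 ng), renilla normalization vector (20 ng) and carrier DNA. Ligands were added 8 h later for 18 h. Efficacy is given as % of maximal gemfibrozil fold induction, from at least three separate experiments.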
(In general: In a reporter assay the amount or activity of a reporter protein is the signal.)

Assay [2] addresses T2, Peroxisome proliferator-activated receptor alpha (Homo sapiens) (UniProt Q07869).
T2 sequence (whole entry): T1 sequence (Q07869 whole entry)
In words: Agonist activity at Gal4-fused PPARalpha expressed in HEK293 cells after 18 hrs by dual luciferase reporter gene assay relative to gemfibrozil. The assay is classed as functional, cell-based. Summed up:
as §1

Another assay has as its system HEK293. In words: Selectivity ratio of EC50 for Gal4-fused PPARalpha expressed in HEK293 cells to EC50 for Gal4-fused PPARgamma expressed in HEK293 cells. Format: cell-based.
Assay [3] deals with T2, Peroxisome proliferator-activated receptor alpha (Homo sapiens). Put plainly: Agonist activity at PPARalpha in human HepG2 cells assessed as upregulation of CPT1a mRNA expression after 24 hrs by quantitative RT-PCR analysis. Format: functional, cell-based. Summed up:
(§2)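 HepG2 cells were kept in DMEM with 10% FCS and 1% penicillin/streptomycin and seeded at 5 × 10⁵ cells/well the day before. They were treated 24 h with ligands in DMSO diluted in growth medium, and vehicle-only cells served as controls. Total RNA was taken with TRIzol and DNase-treated. CPT1A mRNA was measured by RT-qPCR against cyclophilin and normalized to vehicle-treated cells. Data are mean ± SEM of four independent determinations run in duplicate.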

Assay [4] has the same target. Put plainly: Agonist activity at PPARalpha in human HepG2 cells assessed as upregulation of CPT1a mRNA expression at 10 uM after 24 hrs by quantitative RT-PCR analysis relative to gemfibrozil. The assay is classed as functional, cell-based. In short, it runs like this: as §2
Assay [5] has the same target. In words: Agonist activity at PPARalpha in human HepG2 cells assessed as upregulation of CPT1a mRNA expression at 100 uM after 24 hrs by quantitative RT-PCR analysis relative to gemfibrozil. The assay is classed as functional, cell-based. Summed up: as §2
For assay [6] the target is unchanged. Put plainly: Agonist activity at PPARalpha in human HepG2 cells assessed as upregulation of CPT1a mRNA expression at 0.1 to 100 uM after 24 hrs by quantitative RT-PCR analysis. Format: functional, cell-based. In short, it runs like this: as §2

Regarding `CC(C)(CCCOc1ccc(/C=C/c2ccccc2)cc1)C(=O)O`, the EC50 in assay [1] (read-out: EC50) came out at 1 µM. This compound also came in with an Efficacy in assay [2] of 223%. The Ratio EC50 in the assay on HEK293 was determined as 1.4. Further, the Activity entry in assay [3] is “Dose-dependent effect”. Further, the fold change (FC) in assay [4] turned out to be 2; in assay [5], 6.
For `CC(C)(CCCOc1ccc(Oc2ccccc2)cc1)C(=O)O`, in assay [1] (read-out: EC50), the EC50 worked out at 9.1 µM. In assay [2], the Efficacy was 118%. Also, in the assay with HEK293, the Ratio EC50 turned out to be 1.4.
In the same order, the values of `CC(C)(CCCOc1ccc(/N=N/c2ccccc2)cc1)C(=O)O` are 43.7 µM, 76% and 0.8.
With `CC(C)(CCCOc1ccc(C(=O)c2ccccc2)cc1)C(=O)O`, in assay [1] (read-out: EC50), the EC50 turned out to be 9.3 µM. This compound returned an Efficacy in assay [2] of 82%. Further, the Ratio EC50 in the assay with HEK293 amounted to 0.9.
In the same order, the values of `O=C(O)CCCCOc1ccc(C(=O)/C=C/c2ccccc2)cc1` are 109 µM, 235% and 3.
`O=C(O)CCCCOc1ccc(NC(=O)Nc2ccccc2)cc1`: the concentration giving a half-maximal response (EC50) in assay [1] (read-out: EC50) turned out to be 9.3 µM. Further, the Efficacy in assay [2] came out at 106%. Besides, the Ratio EC50 with HEK293 is 1.3. The result in assay [6] was inactive.
In the case of `CC(=O)c1ccc(OCCCC(C)(C)C(=O)O)cc1`, the EC50 entry in assay [1] (hek293) is “Not Active”.
Consider `O=C(O)CCCCOc1ccc(C(=O)c2ccccc2)cc1`, for which, in assay [1] (read-out: EC50), the EC50 is 27.1 µM. For the same compound, in assay [2], the Efficacy is 123%. In addition, in the assay with HEK293, the Ratio EC50 was determined as 1.
In the same order, the values of `CC(C)(CCCOc1ccc(C(=O)/C=C/c2ccccc2)cc1)C(=O)O` are 61.5 µM, 165% and 2.1.
Turning to `C=CCc1ccc(OCCCCC(=O)O)c(OC)c1`, in assay [1] (read-out: EC50), the EC50 is 11.3 µM. The compound also gave an Efficacy in assay [2] of 94%. Moreover, the Ratio EC50 in the assay on HEK293 came out at 0.8. Also, in assay [6], the outcome was inactive.
With `Cc1ccc(C)c(OCCCC(C)(C)C(=O)O)c1` [GEMFIBROZIL], in assay [1] (read-out: EC50), the EC50 came out at 59 µM. For the same compound, the Ratio EC50 with HEK293 stood at 0.7. Besides, the outcome in assay [6] was Active.
Turning to `O=C(O)CCCCOc1ccc(Oc2ccccc2)cc1`, the EC50 entry in assay [1] (hek293) is listed as “Not Active”.
In the case of `O=C(O)CCCCOc1ccc(/C=C/c2ccccc2)cc1`, in assay [1] (read-out: EC50), the concentration giving a half-maximal response (EC50) came to 18.8 µM. This compound showed an Efficacy in assay [2] of 206%. Also, the Ratio EC50 with HEK293 worked out at 1.1.
For the compound `O=C(O)CCCCOc1ccc(/N=N/c2ccccc2)cc1`, the EC50 result in assay [1] (hek293) is “Not Active”.
Regarding `C=CCc1ccc(OCCCC(C)(C)C(=O)O)c(OC)c1`, the EC50 in assay [1] (read-out: EC50) was 6.6 µM. This compound also yielded an Efficacy in assay [2] of 117%. The Ratio EC50 in the assay on HEK293 is 1. For the same compound, in assay [6], the result was inactive.
Turning to `CC(=O)c1ccc(OCCCCC(=O)O)cc1`, in assay [1] (hek293), the concentration giving a half-maximal response (EC50) entry was “Not Active”.
